Compound activity: PubChem, several laboratories
RAM inhibit: blocks the yeast RAM network. AID 868. S. cerevisiae dse1pr::URA3 reporter, 5-FOA growth OD615, 2 d; analog-sensitive cbk1-as2 kinase mutant strain. inhibition, % at 50 µM. 190,000 compounds, 1.8% hits;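 active = inhibition above a set limit, 3 SD over mean compound inhibition, cut at about 8.4% in these data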;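 note: 0% = DMSO-only wells with no growth and 100% = 10 µM 1-NA-PP1 full growth; inhibition rescues growth on 5-FOA so higher OD means more RAM inhibition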
Lmaj promast: reduces viability of Leishmania major promastigotes | resazurin fluorescence viability | inhibition, % at 10 µM | 200,000 compounds, 9% hits; in the data active = inhibition above about 50%;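 note: promastigotes grown with compound for 44 hours at 28 °C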
ABCB1 block: inhibitors of human ABCB1 transporter, ABCG2 counter-screen. CCRF-Adr cells, JC-1 efflux, flow cytometry. inhibition, % at 6.6 µM. 190,000 compounds, 0.067% hits. AID 1326; in the data active = inhibition above about 40%;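 note: 0% = vehicle and 100% = reference inhibitor; higher value means more JC-1 retained so stronger ABCB1 efflux block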
Target sequence (P08183 whole entry, looked up): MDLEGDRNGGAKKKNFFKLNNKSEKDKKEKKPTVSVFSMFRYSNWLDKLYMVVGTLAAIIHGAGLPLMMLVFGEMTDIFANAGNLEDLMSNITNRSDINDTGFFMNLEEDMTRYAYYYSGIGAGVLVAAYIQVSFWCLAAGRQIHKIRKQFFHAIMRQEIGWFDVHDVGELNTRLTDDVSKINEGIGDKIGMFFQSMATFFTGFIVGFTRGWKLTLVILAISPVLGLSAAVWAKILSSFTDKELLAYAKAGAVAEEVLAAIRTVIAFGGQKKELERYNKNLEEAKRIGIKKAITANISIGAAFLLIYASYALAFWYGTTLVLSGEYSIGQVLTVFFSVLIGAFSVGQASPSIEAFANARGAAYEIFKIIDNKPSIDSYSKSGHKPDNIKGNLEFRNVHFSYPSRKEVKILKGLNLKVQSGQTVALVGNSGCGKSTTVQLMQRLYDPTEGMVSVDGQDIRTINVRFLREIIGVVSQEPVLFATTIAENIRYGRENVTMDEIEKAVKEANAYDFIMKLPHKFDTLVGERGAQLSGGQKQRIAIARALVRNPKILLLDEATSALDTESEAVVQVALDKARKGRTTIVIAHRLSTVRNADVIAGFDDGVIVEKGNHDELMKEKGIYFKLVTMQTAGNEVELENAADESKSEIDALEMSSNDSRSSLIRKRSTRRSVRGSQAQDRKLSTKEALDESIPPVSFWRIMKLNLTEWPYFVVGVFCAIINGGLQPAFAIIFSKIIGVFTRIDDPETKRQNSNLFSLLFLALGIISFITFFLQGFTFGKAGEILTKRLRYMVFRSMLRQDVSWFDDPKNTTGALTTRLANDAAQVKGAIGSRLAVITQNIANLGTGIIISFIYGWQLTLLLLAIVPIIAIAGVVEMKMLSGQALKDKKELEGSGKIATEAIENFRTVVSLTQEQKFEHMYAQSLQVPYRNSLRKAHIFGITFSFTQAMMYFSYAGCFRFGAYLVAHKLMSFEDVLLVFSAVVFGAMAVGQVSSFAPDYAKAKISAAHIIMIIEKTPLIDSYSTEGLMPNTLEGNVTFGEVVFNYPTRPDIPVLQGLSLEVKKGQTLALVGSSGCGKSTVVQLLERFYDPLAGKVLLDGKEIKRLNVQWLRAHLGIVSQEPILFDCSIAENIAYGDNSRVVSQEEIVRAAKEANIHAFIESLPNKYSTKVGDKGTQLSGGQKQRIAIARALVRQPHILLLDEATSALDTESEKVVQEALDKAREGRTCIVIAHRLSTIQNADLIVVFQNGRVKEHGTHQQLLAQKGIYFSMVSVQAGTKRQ
WT yeast gro inh: growth inhibition of WT yeast, mitochondrial fusion screen; mitochondrial fusion phenotypic screen, WT strain; inhibition, % at 10 µM; 190,000 compounds, 2.1% hits; in the data active = inhibition above about 58%; tested in S. cerevisiae
ABCG2 block: inhibitors of human ABCG2 transporter, ABCB1 counter-screen; Q9UNQ0; IgMXP3 cells, JC-1 efflux, flow cytometry; inhibition, % at 6.6 µM; 190,000 compounds, 0.1% hits;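 active = inhibition above 80%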;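 note: 0% = DMSO and 100% = nicardipine control wells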
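Test system: IgMXP3 (ABCG2) plus far-red-tagged CCRF-Adr (ABCB1) cells. Reagent: JC-1 dye as substrate. Timing: 10 min exposure at 25 °C with rotation, no wash. Measured by: flow cytometric JC-1 green MFI at 530 nm. Read-out: percent efflux inhibition, scaled nicardipine 100% to DMSO 0%. Control set: nicardipine and DMSO wells.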
Active calls of the source: *. Rows were chosen to be rich in hits. Some 12% of all compounds tested hit in one or more screens of this group.

What do the screens show for `O=C(CN1CCC(NC(=O)Cc2ccccc2)CC1)Nc1ccccc1Br`?
RAM inhibit: 1; Lmaj promast: 6; ABCB1 block: 1; WT yeast gro inh: -12; ABCG2 block: 8

How did CCCOc1ccc(NC(=O)CC2C(=O)N(CC)C(=S)N2CCCN2CCN(Cc3ccccc3)CC2)cc1 (stereo not drawn) do in these assays?
RAM inhibit: 4; Lmaj promast: 99*; ABCB1 block: 0; WT yeast gro inh: 24; ABCG2 block: 0

How did CCCCCCNC(=O)C(C#N)c1nc2ccccc2nc1N1CCOCC1 (stereo not drawn) do in these assays?
RAM inhibit: 9.7*; Lmaj promast: -6; ABCB1 block: 1; WT yeast gro inh: 8; ABCG2 block: 8

How did CN(C)S(=O)(=O)c1ccc(N2CCCC2)c(C(=O)Nc2nc(-c3ccc(F)c(F)c3)cs2)c1 do in these assays?
RAM inhibit: 6; Lmaj promast: 52*; ABCB1 block: 1; WT yeast gro inh: -4; ABCG2 block: 0

How did Cc1cc(=O)oc(C)c1C(=O)NCCCN1CCN(c2ccccc2F)CC1 do in these assays?
RAM inhibit: -2; Lmaj promast: 6; ABCB1 block: 0; WT yeast gro inh: 3; ABCG2 block: 1

Results for COc1ccc(C(C(=O)NC2CCCCC2)N(C(=O)c2sc(C)nc2C)c2ccccc2C)cc1 (stereo not drawn) ?
RAM inhibit: 1; Lmaj promast: 0; ABCB1 block: 0; WT yeast gro inh: 5; ABCG2 block: 0

What do the screens show for `Cc1cc(C(=O)NC(C)CCC(C)C)c2ccccc2n1` (stereo not drawn)?
RAM inhibit: 1; Lmaj promast: -9; ABCB1 block: 0; WT yeast gro inh: -2; ABCG2 block: 12

How did Cc1cc(C)nc(NS(=O)(=O)c2ccc(NC(=O)CN3C(=O)S/C(=C\c4ccccc4)C3=O)cc2)n1 do in these assays?
RAM inhibit: 9.9*; Lmaj promast: -1; ABCB1 block: 0; WT yeast gro inh: -21; ABCG2 block: -1

Results for CC1(C)COCN1S(=O)(=O)c1ccc(C(=O)Nc2nnc(-c3ccc(Cl)s3)o2)cc1 ?
RAM inhibit: 5; Lmaj promast: 99*; ABCB1 block: -1; WT yeast gro inh: 4; ABCG2 block: -1

How did O=C(Nc1ccc(O)cc1C(=O)O)c1ccc2c(c1)C(=O)N(Cc1ccco1)C2=O do in these assays?
RAM inhibit: 3; Lmaj promast: -10; ABCB1 block: 0; WT yeast gro inh: -1; ABCG2 block: -1

What do the screens show for `O=C(c1ccco1)N1CCN(C(c2ccc(Cl)cc2)c2nnnn2Cc2ccccc2)CC1` (stereo not drawn)?
RAM inhibit: 0; Lmaj promast: 85*; ABCB1 block: 0; WT yeast gro inh: 10; ABCG2 block: 0

How did COc1ccccc1N1CCN(CCCCOc2cccc3ccccc23)CC1 do in these assays?
RAM inhibit: -1; Lmaj promast: 29; ABCB1 block: 5; WT yeast gro inh: 56; ABCG2 block: 3

What do the screens show for `CCNc1nc(NCC)n2c(SCC(=O)c3ccccc3Cl)nnc2n1`?
RAM inhibit: 7; Lmaj promast: 2; ABCB1 block: 1; WT yeast gro inh: 1; ABCG2 block: 6

How did O=C(O)CCC(=O)Nc1cccc(-c2csc(-c3ccccc3)n2)c1 do in these assays?
RAM inhibit: 3; Lmaj promast: -5; ABCB1 block: 0; WT yeast gro inh: -15; ABCG2 block: 1

What do the screens show for `COc1ccccc1C(=O)N1CCN(C2CCN(Cc3ccccc3)CC2)CC1`?
RAM inhibit: -1; Lmaj promast: 91*; ABCB1 block: 0; WT yeast gro inh: -10; ABCG2 block: 1

How did O=C(c1ccc(S(=O)(=O)c2ccc(F)cc2)c([N+](=O)[O-])c1)N1CCCCCC1 do in these assays?
RAM inhibit: 2; Lmaj promast: 98*; WT yeast gro inh: 5; ABCG2 block: 2

Results for COc1ccc(OC)c(C(=O)c2ccc(C(=O)Nc3cccc4ccccc34)cc2)c1 ?
RAM inhibit: 4; Lmaj promast: 55*; ABCB1 block: 1; WT yeast gro inh: 13; ABCG2 block: 9

What do the screens show for `CCOC(=O)Cc1csc(NC(=S)NC(=O)c2ccc(Cl)cc2)n1`?
RAM inhibit: 6; Lmaj promast: -9; ABCB1 block: 0; WT yeast gro inh: -2; ABCG2 block: 5

How did COc1ccc2c(C)cc(N3CCCCCC3)nc2c1 do in these assays?
RAM inhibit: 2; Lmaj promast: 61*; ABCB1 block: 0; WT yeast gro inh: 3; ABCG2 block: 0

Results for CC(C)CNS(=O)(=O)c1ccc(CCC(=O)NCCC2=CCCCC2)cc1 ?
RAM inhibit: 1; Lmaj promast: 15; ABCB1 block: 0; WT yeast gro inh: 5; ABCG2 block: 3

Results for N#C/C(=C/c1ccc(C(=O)O)cc1)C(=O)Nc1ccccc1 ?
RAM inhibit: 3; Lmaj promast: -5; ABCB1 block: 0; WT yeast gro inh: -14; ABCG2 block: 3

What do the screens show for `Cc1ccc(S(=O)(=O)c2c(N)n(/N=C/c3ccco3)c3nc4ccccc4nc23)cc1C`?
RAM inhibit: 4; Lmaj promast: 79*; ABCB1 block: 0; WT yeast gro inh: 19; ABCG2 block: -2

Results for O=C(CN1C(=O)c2cccc3cccc(c23)C1=O)NCCN1CCOCC1 ?
RAM inhibit: 2; Lmaj promast: 3; ABCB1 block: 1; WT yeast gro inh: 12; ABCG2 block: 8

How did O=C(COC(=O)c1cccs1)NCC1CCCCC1 do in these assays?
RAM inhibit: 1; Lmaj promast: -15; ABCB1 block: 1; WT yeast gro inh: -11; ABCG2 block: 3

What do the screens show for `CN(C)S(=O)(=O)c1ccc(C(=O)Nc2nnc(SCc3ccccc3)s2)cc1`?
RAM inhibit: 6; Lmaj promast: -5; ABCB1 block: 0; WT yeast gro inh: 2; ABCG2 block: -1

Results for CCC(C)(C)n1nnnc1C(c1ccncc1)N1CCC(Cc2ccccc2)CC1 (stereo not drawn) ?
RAM inhibit: -1; Lmaj promast: 91*; ABCB1 block: 1; WT yeast gro inh: 5; ABCG2 block: 3

How did C/C=C(\C)CN1CCCC(CO)(Cc2ccccc2)C1 (stereo not drawn) do in these assays?
RAM inhibit: 2; Lmaj promast: 3; ABCB1 block: 0; WT yeast gro inh: 4; ABCG2 block: 0

Results for COc1cccc(/C=N\NC(=O)c2ccc(Cn3cc(Br)c([N+](=O)[O-])n3)o2)c1O ?
RAM inhibit: 1; Lmaj promast: 100*; ABCB1 block: 0; WT yeast gro inh: 7; ABCG2 block: 3

Results for COc1ccc(OC)c(C(=O)COC(=O)c2ccccc2O)c1 ?
RAM inhibit: 8.7*; Lmaj promast: 1; ABCB1 block: 0; WT yeast gro inh: 18; ABCG2 block: 5

Results for Cc1cccc(C(=O)N[C@H](C(=O)Nc2ccc(C)c(S(=O)(=O)N(C)C)c2)C(C)C)c1 ?
RAM inhibit: 3; Lmaj promast: 9; ABCB1 block: 0; WT yeast gro inh: -5; ABCG2 block: 4
